Screening data from PubChem BioAssay.
Sampled rows, rich in hits. Any-hit rate of the full collection: about 2%.
HCV core dimer: inhibitors of HCV core protein dimerization, primary screen, biochemical, TR-FRET, high-throughput; inhibition, % at 5 µM; AID 1899, 2009; TR-FRET GST/Flag-core106 dimerization, 1536-well; 300,000 tested, 0.33% active;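 active means inhibition above the mean of all tested compounds plus 3 SD, set per screening campaign, cut at about 45% in these data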
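Test system: GST/Flag-tagged HCV core106 proteins; Medium: KF-containing HEPES buffer, pH 7.45, DTT, CHAPS, BSA; Times: compound-protein-antibody incubation 4 h at 22.5 °C; Detection: TR-FRET 671 and 617 nm emission; Benchmarks: wells lacking GST-core106 and wells with excess unlabelled core106.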
eIF4H inh: human eIF4H binding inhibitors, primary screen, translation initiation inhibitor project, biochemical, uHTS, fluorescence polarization; 290,000 tested, 0.94% active; eIF4H fluorescence polarization binding assay; inhibition, % at 35 µM; Eukaryotic translation initiation factor 4H (Homo sapiens), Q15056; AID 2012, 2009;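 further: calls also rest on retests at 20 µM and on dose response follow-up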
PABP FP inh: PABP poly(A) RNA binding inhibitors, primary screen, biochemical, fluorescence polarization, uHTS. AID 2014, 2009. 290,000 tested, 1% active. inhibition, % at 35 µM. Polyadenylate-binding protein 1 (Homo sapiens), P11940;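 further: calls also rest on retests at 20 µM and on dose response follow-up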
FID counter: compounds displacing fluorescent DNA intercalator, primary screen, artefact control for HCV NS3 helicase inhibitor project, biochemical, FID fluorescence | DNA fluorescent intercalator displacement | inhibition, % at 7.9 µM | 290,000 tested, 0.17% active; in the data active means inhibition above about 37%;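 further: higher means more ethidium bromide displaced from hairpin DNA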
PABP1 MLLE inh: inhibitors of PABP1 MLLE–PAM2 peptide binding, primary screen, biochemical, fluorescence polarization, FITC-PAM2, GST-MLLE; Polyadenylate-binding protein 1 (Homo sapiens), P11940; inhibition, % at 20 µM; 360,000 tested, 0.36% active; in the data active means inhibition above about 35%, passing the limit was not always enough
NS3 helicase inh: inhibitors of HCV NS3 helicase, primary screen, biochemical, Cy5 molecular beacon fluorescence; Hepatitis C virus NS3 helicase; NS3 helicase DNA unwinding; inhibition, % at 10.9 µM; 290,000 tested, 0.56% active;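 active means inhibition above the mean of all tested compounds plus 3 SD, set per campaign, cut at about 35% in these data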
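System: NS3 helicase fragment of HCV / Schedule: 1 h at 25 °C / Control set: DMSO alone as 0% and 110 µM thioflavine S as 100% / Reagent: Cy5/quencher beacon DNA duplex and ATP to start / Technique: Cy5 fluorescence / Replication: singlicate / Evaluation: % inhibition of end-to-start signal ratio versus controls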
Large screens that a line does not name were inactive. Unless noted, how the calls were made is not given here.

CCOC(=O)c1sc(N=NC2=C(O)CC(C)(C)CC2=O)c(C(=O)OCC)c1C	eIF4H inh 60
OC(Cc1ccccc1Br)c1ncc(-c2ccc(Cl)cc2)[nH]1 (centres undefined)	none (no result: HCV core dimer, eIF4H inh, PABP FP inh, FID counter, NS3 helicase inh)
Cc1cc(C)cc(N=Cc2[nH]c3ccc(Br)c(Cl)c3c2O)c1	eIF4H inh inconclusive, PABP FP inh 3.8
CC(C)C(NC(=O)c1ccc(C(C)(C)C)cc1)C(=O)NCCc1ccccn1 (centres undefined)	none
COC(=O)[C@@]1(Cc2ccccc2)[C@H]2C(=O)N(Cc3ccccc3)C(=O)[C@H]2[C@H]2CN=C(SCC(=O)c3ccccc3)N21	none (no result: HCV core dimer, eIF4H inh, PABP FP inh, FID counter, NS3 helicase inh)
COc1cc(-c2nnc(SCc3cc(=O)oc4cc(O)c(O)cc34)o2)cc(OC)c1OC	eIF4H inh 92, PABP FP inh 69
Cn1c(C(=O)Nc2ccc3c(c2)OCCO3)cc2sccc21	none
COc1ccc(C)c2sc(=NC(=O)c3ccc(C(C)=O)cc3)n(C)c12	eIF4H inh 90, PABP FP inh 57
O=C(O)c1cc(-c2cccs2)nn1-c1cccc(Cl)c1	none
Cc1ccc2nc(N3CCN(c4ccccc4F)CC3)c(C=O)c(=O)n2c1	PABP FP inh 21
O=C(CSc1ccsc1[N+](=O)[O-])N1CCCCCC1	none
CC1NC(=O)COC1c1ccccc1 (centres undefined)	none (no result: HCV core dimer, eIF4H inh, PABP FP inh, FID counter, NS3 helicase inh)
O=C1c2ccc3c4c(ccc(c24)C(=O)N1CCCCO)C(=O)N(CCCCO)C3=O	eIF4H inh inconclusive, PABP1 MLLE inh 64 (no result: HCV core dimer)
COc1ccc(-c2cc3c(=O)n(CC(=O)NCCCN4CCC(N5CCCCC5)CC4)nc(C)n3n2)cc1	FID counter 42
COc1ccc(NC(=O)Cn2cc(S(=O)(=O)Cc3ccccc3)c3ccccc32)c(OC)c1	HCV core dimer 52.0
COC1=C/C(=C/c2c(O)c(C#N)c3ccccn23)C=CC1=O	PABP FP inh 39
COc1ccnc(CN(C)C(=O)C2CCC(=O)N(CCN(C)C)C2)c1 (centres undefined)	eIF4H inh 54
C#CCOCCOCCOCCNc1nc(N2CCN(C(=O)[C@H]([C@@H](C)CC)n3cc(CCCN=C(N)N)nn3)CC2)nc(N2CCN(C(=O)[C@H](C)n3cc(CCCN=C(N)N)nn3)CC2)n1	none (no result: PABP1 MLLE inh)
COc1ccc(-c2noc(-c3csc([C@@H]4O[C@H](CO)[C@H](O)[C@H](O)[C@H]4O)n3)n2)cc1OC	none (no result: HCV core dimer, eIF4H inh, PABP FP inh, FID counter, NS3 helicase inh)
CCSc1nnc(NC(=O)C2Cc3ccccc3CN2S(=O)(=O)CC)s1 (centres undefined)	HCV core dimer 49.0
COc1ccc(C2CC(=O)N3CN(c4ccccc4F)CSC3=C2C#N)cc1OC (centres undefined)	none
N=c1ccccn1CC(O)COc1ccccc1 (centres undefined)	eIF4H inh inconclusive, PABP FP inh inconclusive
Cc1c(/C=C2\SC(=Nc3cccc(C(=O)O)c3)NC2=O)c2ccccc2n1C	PABP FP inh 64
CCOc1cc(C(=S)N2CCCC2)ccc1O	none
O=C(NC(c1ccccc1)c1ccsc1)C1CCN(Cc2ccc(Oc3ccccc3)cc2)CC1 (centres undefined)	none (no result: HCV core dimer, eIF4H inh, PABP FP inh, FID counter, NS3 helicase inh)
COc1cccc(-n2c(SCC(=O)NC3CC3)nc3ccccc3c2=O)c1	none (no result: HCV core dimer, eIF4H inh, PABP FP inh, FID counter, NS3 helicase inh)
CCc1nnc(NC(=O)C2Cc3ccccc3CN2S(=O)(=O)c2ccc(C)cc2)s1 (centres undefined)	none
Cc1ccc(Cl)cc1NC(=O)CSc1sc2c(O)cc(=O)[nH]c2c1C#N	none
CCCN1CCC(NCc2cn(C)nc2-c2ccc(Oc3ccccc3)cc2)CC1	FID counter 39
COC(=O)C1=C(O)/C(=C/c2cccc(OC)c2O)N=C1C	none
CC(=O)c1c2c3c(cccc3n(C)c1=O)C(=O)c1ccccc1-2	eIF4H inh inconclusive, PABP FP inh inconclusive (no result: PABP1 MLLE inh)
Nc1nnc2cc(Br)ccc2n1	PABP1 MLLE inh 75.2 (no result: HCV core dimer, eIF4H inh, PABP FP inh, FID counter, NS3 helicase inh)
CC(C)CCNC(=O)C(C)N(C(=O)c1snc(C(N)=O)c1N)c1cnc2ccccc2c1 (centres undefined)	PABP FP inh 51
N=c1n(Cc2ccc(Cl)cc2)c2ccccc2n1CC(O)COc1ccccc1 (centres undefined)	FID counter 43
COc1ccc(C)c2sc(=NC(=O)c3ccccc3)n(C)c12	none
Nc1nnc(CC(=O)N/N=C/c2ccc(-c3cccc(C(=O)O)c3)o2)s1	eIF4H inh 76.0
O=C(O)c1cc(S(=O)(=O)O)cc(Nc2c3ccccc3nc3ccccc23)c1O	eIF4H inh 98, PABP FP inh 41
Cc1ccccc1NC(=O)NC(N)=O	none
Cc1nn(C)cc1CN(C)C(=O)C1CCC(=O)N(CCc2cccc(F)c2)C1 (centres undefined)	none (no result: HCV core dimer, eIF4H inh, PABP FP inh, FID counter, NS3 helicase inh)
CCO[C@@H]1OC(C(=O)O)=C[C@H](C)[C@H]1CCCO	PABP FP inh 52
COc1ccc(C2=NC(=O)/C(=C\c3cc(OC)c(OC)c(OC)c3)O2)cc1	PABP1 MLLE inh 61.3
CCCCc1c(O)nc(SCC(=O)Nc2cccc3ccccc23)n(-c2ccccc2OC)c1=O	PABP1 MLLE inh 41
O=C(COC(=O)Cc1ccc(F)cc1)NCc1ccco1	eIF4H inh 93, PABP FP inh active
O=C(c1cscn1)N1CCCC(N2CCN(c3ccc(F)cc3)CC2)C1 (centres undefined)	none
O=C(NCCC1CCCCN1S(=O)(=O)c1ccccc1)C(=O)NCc1cccnc1 (centres undefined)	none (no result: eIF4H inh, PABP FP inh, FID counter, NS3 helicase inh)
COc1cc(C2/C(=C(\O)c3ccc4c(c3)OCCO4)C(=O)C(=O)N2Cc2ccco2)ccc1O (centres undefined)	none
Cc1ccc(NC(=O)CN2C(=O)S/C(=C\c3ccc(-c4cccc(C(=O)O)c4C)o3)C2=O)cc1	eIF4H inh 73.9, PABP FP inh 51.9 (no result: PABP1 MLLE inh)
Cc1ccc(C=C2C(Cl)=C(Cl)C(Cl)=C2Cl)cc1	eIF4H inh 101.5, PABP FP inh 84.5 (no result: PABP1 MLLE inh)
CC1(C)OC(=O)C(=Cc2ccc[nH]2)C(=O)O1	none
